Measurements as given in ChEMBL document CHEMBL3862029, “Discovery of 8-Membered Ring Sulfonamides as Inhibitors of Oncogenic Mutant Isocitrate Dehydrogenase 1” (ACS Med Chem Lett, 2016).
In brackets after ≈: the same amount, converted by molar mass. Activity calls are given as the source filed them. No cut-off for these calls is given here.

Experiments:
[1] = tested on: Isocitrate dehydrogenase [NADP] cytoplasmic (Homo sapiens), O75874 [R132H]; test: Inhibition of human C-terminal His8-tagged IDH1-R132H mutant expressed in Escherichia coli Rosetta cells assessed as inhibition of ketoreductase activity measured as NADPH consumption preincubated for 60 mins followed by addition of NADPH and alpha-KG as substrate measured after 50 mins using Mg2+ as cofactor in presence of tween-20 detergent by resazurin/diaphorase-coupled fluorescence analysis
Sequence of Isocitrate dehydrogenase [NADP] cytoplasmic (Homo sapiens), O75874 [R132H] (O75874 whole entry R132H): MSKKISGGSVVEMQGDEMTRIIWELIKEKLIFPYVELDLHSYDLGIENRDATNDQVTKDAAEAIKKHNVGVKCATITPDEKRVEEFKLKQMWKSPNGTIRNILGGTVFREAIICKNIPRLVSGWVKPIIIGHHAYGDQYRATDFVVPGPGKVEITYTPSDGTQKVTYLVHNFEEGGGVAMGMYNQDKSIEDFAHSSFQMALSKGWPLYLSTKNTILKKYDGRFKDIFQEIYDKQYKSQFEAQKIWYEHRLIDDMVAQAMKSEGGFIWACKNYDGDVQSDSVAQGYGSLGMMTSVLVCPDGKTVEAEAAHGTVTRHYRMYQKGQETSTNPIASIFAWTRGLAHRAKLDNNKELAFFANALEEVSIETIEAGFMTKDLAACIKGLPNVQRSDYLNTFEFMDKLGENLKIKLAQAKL
How it was run: (§1)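 IDH1-R132H–Mg2+ ketoreductase assay reading NADPH consumption through a diaphorase-coupled fluorescence reaction. Buffer contained 0.01% Tween 20 against aggregation. Primary screen at 15 μM in duplicate, with positives set at ≥60% inhibition in both replicates. Retests were in 8-point dose.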

[2] = molecular target: T1, Isocitrate dehydrogenase [NADP] cytoplasmic (Homo sapiens, UniProt O75874, R132H); test: Inhibition of human C-terminal His8-tagged IDH1-R132H mutant expressed in Escherichia coli Rosetta assessed as inhibition of ketoreductase activity by measuring NADPH consumption preincubated for 60 mins followed by addition of alpha-KG as substrate measured after 50 mins in presence of NADPH and Mg2+ by resazurin based diaphorase-coupled fluorescence assay; how it was run: as §1
Target sequence in this assay (O75874 2-414 R132H limits assumed): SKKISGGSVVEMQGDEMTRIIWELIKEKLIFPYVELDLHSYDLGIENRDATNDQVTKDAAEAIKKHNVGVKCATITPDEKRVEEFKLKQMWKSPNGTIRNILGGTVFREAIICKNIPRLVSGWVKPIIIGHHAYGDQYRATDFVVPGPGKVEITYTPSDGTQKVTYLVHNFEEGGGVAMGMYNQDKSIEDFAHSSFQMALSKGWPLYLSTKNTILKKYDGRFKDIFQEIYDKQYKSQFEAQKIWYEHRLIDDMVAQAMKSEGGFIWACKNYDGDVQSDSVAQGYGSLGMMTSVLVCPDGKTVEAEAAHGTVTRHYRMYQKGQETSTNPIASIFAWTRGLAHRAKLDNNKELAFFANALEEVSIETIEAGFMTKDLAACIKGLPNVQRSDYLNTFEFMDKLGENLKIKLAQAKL

[3] = molecular target: Isocitrate dehydrogenase [NADP] cytoplasmic (Homo sapiens, UniProt O75874, R132C); test: (§2) Inhibition of human C-terminal His8-tagged IDH1-R132C mutant expressed in Escherichia coli Rosetta assessed as inhibition of ketoreductase activity by measuring NADPH consumption preincubated for 10 mins followed by addition of NADPH and alpha-KG as substrate by fluorescence method
Sequence of Isocitrate dehydrogenase [NADP] cytoplasmic (Homo sapiens, UniProt O75874, R132C) (O75874 2-414 R132C limits assumed): as the sequence (O75874 2-414 R132H limits assumed) above, with H131C counted along it

[4] = molecular target: Isocitrate dehydrogenase [NADP] cytoplasmic (Homo sapiens, UniProt O75874); test: Inhibition of wild type human C-terminal His8-tagged IDH1 expressed in Escherichia coli Rosetta cells assessed as reduction in isocitrate to alpha-KG conversion preincubated for 15 mins followed by substrate addition in presence of NADP+ by resazurin based diaphorase-coupled fluorescence assay
Sequence of Isocitrate dehydrogenase [NADP] cytoplasmic (Homo sapiens, UniProt O75874) (O75874 whole entry): as the sequence (O75874 whole entry R132H) above, with H132R counted along it
How it was run: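 Wild-type IDH1 activity read as NADPH production from NADP+ and isocitrate, through a diaphorase-coupled fluorescence reaction analogous to the primary screen.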

[5] = tested on: Isocitrate dehydrogenase [NADP] cytoplasmic (Homo sapiens), O75874 [R132H]; test: Inhibition of human C-terminal His8-tagged IDH1-R132H mutant expressed in Escherichia coli Rosetta cells assessed as change in melting temperature at 5 uM measured over 20 mins using SYPRO orange dye by DSF analysis
How it was run: (§3)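 Differential scanning fluorimetry of recombinant enzyme, giving melting temperature shift with compound present. Mean of 3 independent experiments, each with 7 replicates.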

[6] = tested on: Isocitrate dehydrogenase [NADP] cytoplasmic (Homo sapiens), O75874 [R132C]; test: Inhibition of human C-terminal His8-tagged IDH1-R132C mutant expressed in Escherichia coli Rosetta cells assessed as change in melting temperature at 5 uM measured over 20 mins using SYPRO orange dye by DSF analysis; how it was run: as §3
Sequence of Isocitrate dehydrogenase [NADP] cytoplasmic (Homo sapiens), O75874 [R132C] (O75874 whole entry R132C): as the sequence (O75874 whole entry R132H) above, with H132C counted along it

[7] = tested on: Isocitrate dehydrogenase [NADP] cytoplasmic (Homo sapiens), O75874 [R132H]; test: (§4) Inhibition of IDH1-R132H mutant (unknown origin) expressed in human HA1EM cells assessed as suppression of R-2HG secretion measured after 72 hrs by LC-MS/MS analysis; assay type: cell-based
How it was run: (§5)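 HA1E-M cells (HEK-293 derivative) engineered to overexpress IDH1-R132H and release R-2HG into growth media. Compound treatment for 72 h, then R-2HG in conditioned media measured by LC-MS. Values normalized to DMSO-treated controls; EC50 from three independent experiments, each run in triplicate.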

[8] = molecular target: T1, Isocitrate dehydrogenase [NADP] cytoplasmic; test: as §4; assay type: cell-based; how it was run: as §5
Target sequence in this assay (O75874 whole entry R132H): as the sequence (O75874 whole entry R132H) above

[9] = tested on: Isocitrate dehydrogenase [NADP] cytoplasmic (Homo sapiens), O75874 [R132H]; test: (§6) Competitive inhibition of recombinant human C-terminal His8-tagged IDH1-R132H mutant expressed in Escherichia coli Rosetta cells assessed as inhibition of ketoreductase activity by measuring NADPH consumption preincubated for 10 mins followed by addition of NADPH and varying levels of alpha-KG as substrate in presence of constant Mg2+ concentration by fluorescence method
[10] = tested on: Isocitrate dehydrogenase [NADP] cytoplasmic (Homo sapiens), O75874 [R132H]; test: as §6, with “and” for “and varying levels of”, “varying levels of” for “constant”
[11] = Thermodynamic solubility of the compound in PBS at 100 uM and pH 7.4 measured after 18 hrs by UPLC-MS analysis; assay type: physicochemical; conditions: read-out: Therm_solubility
[12] = Octanol-phosphate buffer partition coefficient, log D of compound at pH 7.4 at 67 uM; assay type: physicochemical
[13] = Half life in mouse liver microsomes at 1 uM by LC-MS/MS analysis; assay type: ADME
[14] = Half life in human liver microsomes at 1 uM by LC-MS/MS analysis; assay type: ADME
[15] = Protein binding in mouse plasma at 5 uM measured after 5 hrs by rapid equilibrium dialysis method; assay type: ADME, cell-free; conditions: read-out: PPB (converted)
[16] = Protein binding in human plasma at 5 uM measured after 5 hrs by rapid equilibrium dialysis method; assay type: ADME, cell-free; conditions: read-out: PPB (converted)
[17] = Cytotoxicity against human HA1EM cells assessed as decrease in intracellular ATP levels up to 10 uM measured after 72 hrs by CellTiter-Glo assay; assay type: toxicity, cell-based
How it was run: (§7)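 IDH1-R132H-overexpressing HA1E-M cells treated for 72 h. After media harvest, viability assessed by morphology and ATP levels. Values are normalized to DMSO controls, mean ± SD of three independent experiments each run in triplicate.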

[18] = Cytotoxicity against human HA1EM cells assessed as decrease in intracellular ATP levels at >10 uM measured after 72 hrs by CellTiter-Glo assay; assay type: toxicity, cell-based; how it was run: as §7
[19] = Cytotoxicity against human THP1 cells assessed as decrease in intracellular ATP levels up to 10 uM measured after 72 hrs by CellTiter-Glo assay; assay type: toxicity, cell-based; conditions: thp-1, 72 h
[20] = tested on: Isocitrate dehydrogenase [NADP] cytoplasmic (Homo sapiens), O75874 [R132H]; test: Inhibition of human C-terminal His8-tagged IDH1-R132H mutant expressed in Escherichia coli Rosetta cells assessed as inhibition of ketoreductase activity measured as NADPH consumption preincubated for 60 mins followed by addition of NADPH and alpha-KG as substrate measured after 50 mins using Mg2+ …
[21] = tested on: Isocitrate dehydrogenase [NADP] cytoplasmic (Homo sapiens), O75874 [R132H]; test: as §2, with “IDH1-R132H” for “IDH1-R132C”, “20” for “10”, “substrate in presence of Mg2+” for “substrate”, “spectrophotometric” for “fluorescence”
How it was run: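 Orthogonal confirmation assay: IDH1-R132H ketoreductase activity with NADPH detected by absorbance. Positives retested in 8-point dose.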

[22] = tested on: Isocitrate dehydrogenase [NADP] cytoplasmic (Homo sapiens), O75874 [R132H]; test: Inhibition of human C-terminal His8-tagged IDH1-R132H mutant expressed in Escherichia coli Rosetta assessed as inhibition of ketoreductase activity by measuring NADPH consumption preincubated for 10 mins followed by addition of NADPH and alpha-KG as substrate by fluorescence method
How it was run: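 Purified IDH1-R132H incubated with α-KG and NADPH; direct kinetic read of falling NADPH fluorescence, run in dose. Enzyme concentration kept below that of the screening assays so inhibitor stays far above enzyme. IC50 values are geometric means of at least three independent experiments.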

[23] = Cytotoxicity against human THP1 cells assessed as decrease in intracellular ATP levels at >10 uM measured after 72 hrs by CellTiter-Glo assay; assay type: toxicity, cell-based; conditions: thp-1, 72 h
[24] = Cytotoxicity against human U937 cells assessed as decrease in intracellular ATP levels up to 10 uM measured after 72 hrs by CellTiter-Glo assay; assay type: toxicity, cell-based; conditions: u-937, 72 h
[25] = Cytotoxicity against human U937 cells assessed as decrease in intracellular ATP levels at >10 uM measured after 72 hrs by CellTiter-Glo assay; assay type: toxicity, cell-based; conditions: u-937, 72 h
[26] = molecular target: Isocitrate dehydrogenase [NADP], mitochondrial (Homo sapiens) (UniProt P48735); test: Inhibition of human C-terminal FLAG-tagged IDH2-R140Q mutant (1 to 452 residues) expressed in baculovirus infeceted sf9 cells assessed as inhibition of ketoreductase activity preincubated for 10 mins followed by addition of NADPH and alpha-KG as substrate by fluorescence method

SMILES: C[C@@H]1CN([C@@H](C)CO)S(=O)(=O)c2ccc(C#Cc3cccc(F)c3)cc2O[C@H]1CN(C)C(=O)NC1CCCCC1
- inhibition [1]: Active
- IC50 [2]: 0.05 to 0.057 µM
- IC50 [3]: 2.5 µM
- IC50 [4]: > 20 µM
- ΔTm [5]: 3.7 °C
- ΔTm [6]: 1.4 °C
- inhibition [7]: Dose-dependent effect
- EC50 [8]: 0.3 µM
- inhibition [9]: Active
- inhibition [10]: Active
- solubility thermodynamic at 18 h, 100 µM [11]: 5 µM (≈ 2.86 µg/mL)
- logD at 67 µM [12]: 5.19
- half-life at 1 µM [13]: 42 s
- half-life at 1 µM [14]: 42 s
- fraction unbound at 5 h, 5 µM [15]: 0.037
- fraction unbound at 5 h, 5 µM [16]: 0.005
- Activity [17]: Non-Toxic
- Activity [18]: Toxic
- Activity [19]: Non-Toxic
- inhibition [20]: Active
- inhibition [21]: Active
- inhibition [22]: Active
- Activity [23]: Toxic
- Activity [24]: Non-Toxic
- Activity [25]: Toxic
- IC50 [26]: > 20 µM
